This is an account of results in ChEMBL document CHEMBL1125894, “Dual-action cephalosporins: cephalosporin 3'-quaternary ammonium quinolones” (1991).

The term ED50 denotes the dose that gives a 50% effect, or the effect in half of the subjects. In general, MIC refers to the lowest concentration that inhibits growth of the organism. Low values mean greater potency, high ones weaker potency.

The subject of experiment [1] is Pseudomonas aeruginosa. The experiment can be described thus: In vivo activity in murine against Pseudomonas aeruginosa 5712 infection after sc administration. The class given is functional. Conditions: Pseudomonas aeruginosa, sc; read-out: ED50. The procedure, abridged:
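Mouse protection test in CD1 Swiss albino mice (18–20 g) infected intraperitoneally with 0.5 mL of diluted P. aeruginosa suspension. Mice received 1.0 mL subcutaneously at the neck base within 5 min of infection and a second treatment 3 h after infection. Doses ranged from 0.05 to 250 mg/kg, with six mice per group. ED50 was calculated by the Reed–Muench method.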

For experiment [2], the system named is Klebsiella pneumoniae. The experiment in a line: In vivo activity in murine against Klebsiella pneumoniae A infection after sc administration. Type of experiment: functional. The procedure, abridged: (§1)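 Mouse protection test in CD1 Swiss albino mice (18–20 g). Mice were infected intraperitoneally with 0.5 mL of a diluted bacterial suspension, then treated within 5 min with one 1.0 mL subcutaneous dose at the dorsal base of the neck. Doses ranged from 0.05 to 250 mg/kg, with six mice per group. ED50 was calculated by the Reed–Muench method.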

Experiment [3] concerns Klebsiella pneumoniae. The experiment can be described thus: In vitro antibacterial activity against Klebsiella pneumoniae A. The class given is functional. The procedure, abridged:
(§2)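 Serial 2-fold dilutions in the NCCLS broth microdilution method for aerobic nonfastidious organisms, with an 18-h incubation. The value is reported as the minimum inhibitory concentration (MIC).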

Experiment [4] concerns Staphylococcus aureus. The experiment can be described thus: In vivo activity in murine against Staphylococcus aureus Smith (MS) infection after sc administration. The class given is functional. The procedure, abridged:
as §1

The test system of experiment [5] is Streptococcus pyogenes. The experiment in a line: In vivo activity in murine against Streptococcus pyogenes 4 infection after sc administration. The class given is functional. The procedure, abridged: as §1
Experiment [6] has as its system Pseudomonas aeruginosa. The experiment can be described thus: In vitro antibacterial activity against Pseudomonas aeruginosa 5712. Type of experiment: functional. The procedure, abridged: as §2
A further experiment has as its system Citrobacter freundii. The experiment in a line: In vivo activity in murine against Citrobacter freundii BS#16 infection after sc administration. Type of experiment: functional. The procedure, abridged:
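CD1 Swiss albino mice (18–20 g) infected intraperitoneally with 0.5 mL diluted bacterial culture suspension. Single subcutaneous treatment within 5 min, 1.0 mL at dorsal base of neck, serial dilutions spanning 0.05–250 mg/kg. Six mice per treatment and control group. ED50 (50% protective dose) derived by Reed and Muench method.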

The subject of another experiment is Escherichia coli. The experiment can be described thus: In vitro antibacterial activity against Escherichia coli 257. The class given is functional. The procedure, abridged: as §2
Experiment [7] concerns Streptococcus pyogenes. The experiment in a line: In vitro antibacterial activity against Streptococcus pyogenes 4. The class given is functional. The procedure, abridged: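 Broth macrodilution with serial 2-fold dilutions in cation-supplemented Mueller-Hinton broth containing 10% goat serum. The value is reported as the MIC.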
For experiment [8], the target named is T1, Penicillin-binding protein 1B (Escherichia coli K-12) (UniProt P02919).
T1 sequence (whole entry): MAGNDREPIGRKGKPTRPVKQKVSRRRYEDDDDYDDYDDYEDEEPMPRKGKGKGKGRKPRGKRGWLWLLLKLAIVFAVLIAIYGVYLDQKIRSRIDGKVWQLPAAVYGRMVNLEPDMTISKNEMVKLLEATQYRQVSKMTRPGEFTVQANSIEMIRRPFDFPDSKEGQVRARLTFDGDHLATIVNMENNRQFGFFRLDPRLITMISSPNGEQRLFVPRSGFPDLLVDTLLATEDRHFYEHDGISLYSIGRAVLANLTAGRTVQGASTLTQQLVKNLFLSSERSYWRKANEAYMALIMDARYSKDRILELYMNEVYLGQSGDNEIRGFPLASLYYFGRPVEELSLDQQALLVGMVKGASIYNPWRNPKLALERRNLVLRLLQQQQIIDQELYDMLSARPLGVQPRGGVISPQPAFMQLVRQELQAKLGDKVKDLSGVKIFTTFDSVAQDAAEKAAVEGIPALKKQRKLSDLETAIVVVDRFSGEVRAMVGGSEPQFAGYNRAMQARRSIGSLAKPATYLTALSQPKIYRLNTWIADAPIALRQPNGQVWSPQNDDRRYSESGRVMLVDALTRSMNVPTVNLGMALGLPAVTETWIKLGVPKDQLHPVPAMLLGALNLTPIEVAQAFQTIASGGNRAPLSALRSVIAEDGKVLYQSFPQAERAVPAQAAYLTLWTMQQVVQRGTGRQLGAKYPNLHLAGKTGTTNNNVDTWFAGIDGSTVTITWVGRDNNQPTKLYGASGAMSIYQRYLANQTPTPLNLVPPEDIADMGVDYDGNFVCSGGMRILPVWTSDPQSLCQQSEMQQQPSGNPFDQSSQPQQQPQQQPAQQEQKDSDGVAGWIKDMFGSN
The experiment in a line: Concentration required for 90% inhibition against 90 kDa penicillin-binding protein 1b binding using [14C]-Pen G as the radioligand. The procedure, abridged: (§3)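 Solubilized membranes from sonicated E. coli DC-0 were used. PBP binding was measured as inhibition of [14C]penicillin G binding to each PBP.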

The subject of the next experiment is Enterobacter cloacae. The experiment can be described thus: In vitro antibacterial activity against Enterobacter cloacae 5699. The class given is functional. The procedure, abridged: as §2
The next experiment concerns Streptococcus pneumoniae. The experiment in a line: In vivo activity in murine against Streptococcus pneumoniae 6301 infection after sc administration. The class given is functional. The procedure, abridged:
as §1

Experiment [9] concerns Staphylococcus aureus. The experiment can be described thus: In vitro antibacterial activity against Staphylococcus aureus Smith(MS). Type of experiment: functional. The procedure, abridged:
(§4)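 Staphylococci were tested by the standard agar dilution procedure using serial 2-fold dilutions of agent. The value is reported as the MIC.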

Experiment [10] concerns the target T2, Penicillin-binding protein 1A (Escherichia coli K-12) (UniProt P02918).
T2 sequence (whole entry): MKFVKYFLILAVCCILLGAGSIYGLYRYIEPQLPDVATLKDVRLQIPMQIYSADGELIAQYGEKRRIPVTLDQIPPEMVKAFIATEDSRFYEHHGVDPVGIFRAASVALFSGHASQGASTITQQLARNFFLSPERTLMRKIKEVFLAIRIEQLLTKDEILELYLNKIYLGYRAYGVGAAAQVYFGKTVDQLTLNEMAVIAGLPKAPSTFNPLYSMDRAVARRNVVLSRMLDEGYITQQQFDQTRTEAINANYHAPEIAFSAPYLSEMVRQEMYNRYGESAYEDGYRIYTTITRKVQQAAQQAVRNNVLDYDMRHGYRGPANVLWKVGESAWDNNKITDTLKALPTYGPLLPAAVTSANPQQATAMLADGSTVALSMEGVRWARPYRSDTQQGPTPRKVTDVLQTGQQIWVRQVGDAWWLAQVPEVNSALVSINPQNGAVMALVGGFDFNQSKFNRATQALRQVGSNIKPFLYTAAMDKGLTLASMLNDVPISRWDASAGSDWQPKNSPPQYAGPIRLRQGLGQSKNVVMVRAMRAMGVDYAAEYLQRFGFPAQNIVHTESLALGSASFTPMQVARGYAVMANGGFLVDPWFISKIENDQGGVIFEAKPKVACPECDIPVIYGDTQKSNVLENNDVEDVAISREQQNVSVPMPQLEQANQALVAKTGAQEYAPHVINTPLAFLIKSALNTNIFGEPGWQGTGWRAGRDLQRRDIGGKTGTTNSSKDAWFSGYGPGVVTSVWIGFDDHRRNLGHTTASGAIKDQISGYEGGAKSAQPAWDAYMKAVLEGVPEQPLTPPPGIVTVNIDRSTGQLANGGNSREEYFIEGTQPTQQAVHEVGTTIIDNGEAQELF
The experiment can be described thus: Concentration required for 90% inhibition against 90 kDa penicillin-binding protein 1a binding using [14C]-Pen G as the radioligand. The procedure, abridged:
as §3

The next experiment concerns Serratia marcescens. The experiment in a line: In vivo activity in murine against Serratia marcescens SM infection after sc administration. Type of experiment: functional. The procedure, abridged:
as §1

In experiment [11] the test system is Staphylococcus aureus. The experiment can be described thus: In vivo activity in murine against Staphylococcus aureus 753(MR) infection after sc administration. Type of experiment: functional. The procedure, abridged: as §1
In experiment [12] the test system is Staphylococcus aureus. The experiment can be described thus: In vitro antibacterial activity against Staphylococcus aureus 95(MR). Type of experiment: functional. The procedure, abridged: as §4

SMILES strings stand for the structures. Converted amounts (≈) assume the structure as drawn. Where only a bound is given, the exact number is not on record here.

On to `CC(C)(O/N=C(\C(=O)N[C@@H]1C(=O)N2C(C(=O)[O-])=C(C[N+]3(C)CCN(c4c(F)cc5c(=O)c(C(=O)O)cn(CCF)c5c4F)CC3)CS[C@H]12)c1csc(N)n1)C(=O)O`, for which the ED50 is more than 250 mg/kg with Pseudomonas aeruginosa [1]; 3 mg/kg with Klebsiella pneumoniae [2]; 2.6 mg/kg in the experiment on Staphylococcus aureus [4]; 54 mg/kg in the experiment on Streptococcus pyogenes [5]; 9 mg/kg in the experiment with Citrobacter freundii; 8 mg/kg with Streptococcus pneumoniae. Besides, the results for the ED50 in the experiment with Serratia marcescens and in the experiment with Staphylococcus aureus [11] were 8 mg/kg and 44 mg/kg, respectively. For the same compound, the MIC against Klebsiella pneumoniae [3] is 0.25 µg/mL (≈ 0.299 µM); against Pseudomonas aeruginosa [6] it was 16 µg/mL (≈ 19.1 µM); with Escherichia coli it was 0.25 µg/mL (≈ 0.299 µM); in the experiment on Streptococcus pyogenes [7], 0.5 µg/mL (≈ 0.597 µM); with Enterobacter cloacae it was 0.25 µg/mL (≈ 0.299 µM); in the experiment with Staphylococcus aureus [9], 16 µg/mL (≈ 19.1 µM). The compound also yielded an MIC against Staphylococcus aureus [12] of 8 µg/mL (≈ 9.56 µM). Moreover, the Concentration in [8] came to 30 µg/mL; in experiment [10] it was 2 µg/mL.
